What was measured:
MMP-2 CBD modules = conditions: cited from earlier work
[1] = molecular target: denatured type I collagen (gelatin), rat tail (rat, UniProt P02454 152-1207; P02466 86-1125); test: SPR
[2] = system: gelatin (denatured type I collagen); test: Surface plasmon resonance binding to immobilized gelatin; design: species or system rat; conditions: 1 µM analyte, Biacore buffer pH 7.4; compared to WT CBD
native type I collagen = test: Surface plasmon resonance binding to immobilized native type I collagen; design: species or system rat; conditions: 1 µM analyte, Biacore buffer pH 7.4; compared to WT CBD
Procedure, shortened: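 Native non-pepsin-treated acid-soluble rat tail type I collagen in 10 mM sodium acetate, pH 4.5, was amine-coupled to EDC/NHS-activated CM5 chips at ~3000 RU, then ethanolamine-blocked; an uncoated flow cell served as control. Analytes at 1 µM in 10 mM HEPES, 150 mM NaCl, 0.005% P20, pH 7.4, flowed at 5 µl/min for 6 min. RU were averaged over 5 s before injection end. Chips were regenerated with 6 M guanidine-HCl, with WT CBD run at the start and end of each series.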

Chain of denatured type I collagen (gelatin), rat tail (P02454 152-1207, chain 1 of 2): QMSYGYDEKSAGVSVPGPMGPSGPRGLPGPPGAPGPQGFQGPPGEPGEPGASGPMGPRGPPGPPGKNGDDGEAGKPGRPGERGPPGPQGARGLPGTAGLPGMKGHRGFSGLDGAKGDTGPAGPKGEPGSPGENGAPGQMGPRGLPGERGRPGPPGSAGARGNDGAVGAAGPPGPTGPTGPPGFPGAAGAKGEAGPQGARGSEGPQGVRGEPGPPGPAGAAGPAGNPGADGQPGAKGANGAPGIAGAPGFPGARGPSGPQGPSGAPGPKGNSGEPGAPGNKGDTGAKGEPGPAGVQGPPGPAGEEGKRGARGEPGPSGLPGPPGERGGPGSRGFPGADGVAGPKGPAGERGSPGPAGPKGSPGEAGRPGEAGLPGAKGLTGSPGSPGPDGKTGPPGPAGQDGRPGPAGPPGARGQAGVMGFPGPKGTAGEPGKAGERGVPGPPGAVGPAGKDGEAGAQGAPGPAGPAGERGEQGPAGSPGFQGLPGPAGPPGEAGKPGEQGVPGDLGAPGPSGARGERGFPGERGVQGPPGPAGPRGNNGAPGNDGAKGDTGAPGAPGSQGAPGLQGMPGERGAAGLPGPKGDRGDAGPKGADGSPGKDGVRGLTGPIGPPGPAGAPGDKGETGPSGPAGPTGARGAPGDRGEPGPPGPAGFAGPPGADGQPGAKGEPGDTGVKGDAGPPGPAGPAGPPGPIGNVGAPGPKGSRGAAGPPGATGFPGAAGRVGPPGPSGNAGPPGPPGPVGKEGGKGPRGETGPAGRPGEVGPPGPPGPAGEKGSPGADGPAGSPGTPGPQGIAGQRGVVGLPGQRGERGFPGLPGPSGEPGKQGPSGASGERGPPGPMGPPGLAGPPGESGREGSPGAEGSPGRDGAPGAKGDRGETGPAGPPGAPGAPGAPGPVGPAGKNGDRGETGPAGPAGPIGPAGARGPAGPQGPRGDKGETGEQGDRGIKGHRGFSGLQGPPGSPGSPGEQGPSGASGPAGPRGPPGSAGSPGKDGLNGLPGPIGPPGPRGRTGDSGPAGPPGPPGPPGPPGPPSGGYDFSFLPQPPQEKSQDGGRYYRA
Chain of denatured type I collagen (gelatin), rat tail (P02466 86-1125, chain 2 of 2): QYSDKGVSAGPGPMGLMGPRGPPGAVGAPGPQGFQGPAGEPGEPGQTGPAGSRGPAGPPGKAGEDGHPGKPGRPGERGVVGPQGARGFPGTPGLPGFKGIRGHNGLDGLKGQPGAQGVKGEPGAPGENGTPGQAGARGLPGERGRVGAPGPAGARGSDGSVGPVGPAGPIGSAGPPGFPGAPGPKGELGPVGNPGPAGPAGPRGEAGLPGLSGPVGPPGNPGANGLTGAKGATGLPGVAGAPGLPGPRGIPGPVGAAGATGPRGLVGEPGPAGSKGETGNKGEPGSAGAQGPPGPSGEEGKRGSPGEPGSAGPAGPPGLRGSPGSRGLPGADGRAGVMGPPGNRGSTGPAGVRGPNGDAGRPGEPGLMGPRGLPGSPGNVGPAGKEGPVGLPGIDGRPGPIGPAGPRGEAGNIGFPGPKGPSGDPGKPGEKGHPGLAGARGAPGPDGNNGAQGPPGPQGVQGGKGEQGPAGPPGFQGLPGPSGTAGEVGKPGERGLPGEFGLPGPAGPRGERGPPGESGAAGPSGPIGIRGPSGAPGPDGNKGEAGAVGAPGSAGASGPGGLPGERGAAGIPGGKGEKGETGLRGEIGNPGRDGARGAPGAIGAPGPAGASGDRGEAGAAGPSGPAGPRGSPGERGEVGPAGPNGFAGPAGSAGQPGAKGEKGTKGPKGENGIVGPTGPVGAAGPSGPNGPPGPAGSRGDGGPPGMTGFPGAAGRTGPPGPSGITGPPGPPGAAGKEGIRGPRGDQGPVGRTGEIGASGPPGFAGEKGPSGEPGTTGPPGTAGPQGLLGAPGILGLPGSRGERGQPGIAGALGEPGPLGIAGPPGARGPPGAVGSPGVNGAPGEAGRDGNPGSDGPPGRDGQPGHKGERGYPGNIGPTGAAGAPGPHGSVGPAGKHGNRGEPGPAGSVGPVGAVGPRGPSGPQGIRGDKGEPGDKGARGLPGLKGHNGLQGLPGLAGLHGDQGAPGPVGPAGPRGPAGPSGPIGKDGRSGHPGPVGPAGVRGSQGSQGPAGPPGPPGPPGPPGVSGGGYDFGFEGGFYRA

## (Pro-Pro-Gly)6
MMP-2 CBD modules
  relative affinity of modules 1 and 2 versus module 3 for collagen-like peptide: modules 1 and 2 have higher affinity
MMP-2 CBD modules; early NMR study
  spectral perturbations of isolated CBD module 2: spectral perturbations of the surface-exposed aromatic residues Phe21, Tyr38, Trp40, Tyr47, Tyr53 and Phe55, as well as the neighboring Gly33-Gly37 segment

B1: Recombinant collagen binding domain (CBD) from human MMP-2, wildtype (domain or fragment)
chain: VVRVKYGNADGEYCKFPFLFNGKEYNSCTDTGRSDGFLWCSTTYNFEKDGKYGFCPHEALFTMGGNAEGQPCKFPFRFQGTSYDSCTTEGRTDGYRWCGTTEDYDRDKKYGFCPETAMSTVGGNSEGAPCVFPFTFLGNKYESCTSAGRSDGKMWCATTANYDDDRKWGFCPDQ
modifications: 15N (or 15N and 13C) labelled for NMR; biotinylated for the microwell assay
[1]
  Kd: 2.9 µM

B2: Y^329A: rCBD variant, single-point alanine substitution at Y^329, module 2 (protein)
chain: APSPIIKFPGDVAPKTDKELAVQYLNTFYGCPKESCNLFVLKDTLKKMQKFFGLPQTGDLDQNTIETMRKPRCGNPDVANYNFFPRKPKWDKNQITYRIIGYTPDLDPETVDDAFARAFQVWSDVTPLRFSRIHDGEADIMINFGRWEHGDGYPFDGKDGLLAHAFAPGTGVGGDSHFDDDELWTLGEGQVVRVKYGNADGEYCKFPFLFNGKEYNSCTDTGRSDGFLWCSTTYNFEKDGKYGFCPHEALFTMGGNAEGQPCKFPFRFQGTSYDSCTTEGRTDGYRWCGTTEDYDRDKKAGFCPETAMSTVGGNSEGAPCVFPFTFLGNKYESCTSAGRSDGKMWCATTANYDDDRKWGFCPDQGYSLFLVAAHEFGHAMGLEHSQDPGALMAPIYTYTKNFRLSQDDIKGIQELYGASPDIDLGTGPTPTLGPVTPEICKQDIVFDGIAQIRGEIFFFKDRFIWRTVTPRDKPMGPLLVATFWPELPEKIDAVYEAPQEEKAVFFAGNEYWIYSASTLERGYPKPLTSLGLPPDVQRVDAAFNWSKNKKTYIFAGDKFWRYNEVKKKMDPGFPKLIADAWNAIPDNLDAVVDLQGGGHSYFFKGAYYLKLENQSLKSVKFGSIKSDWLGC
modifications: biotinylated for the microwell assay; left off: His tag, end not stated, state not stated
[2]
  binding to gelatin / denatured type I collagen (SPR, RU): strong reduction in binding
Native type I collagen
  binding to native type I collagen (SPR, RU): strong reduction in binding

B3: W^374A: rCBD variant, single-point alanine substitution at W^374, module 3 (protein)
chain: APSPIIKFPGDVAPKTDKELAVQYLNTFYGCPKESCNLFVLKDTLKKMQKFFGLPQTGDLDQNTIETMRKPRCGNPDVANYNFFPRKPKWDKNQITYRIIGYTPDLDPETVDDAFARAFQVWSDVTPLRFSRIHDGEADIMINFGRWEHGDGYPFDGKDGLLAHAFAPGTGVGGDSHFDDDELWTLGEGQVVRVKYGNADGEYCKFPFLFNGKEYNSCTDTGRSDGFLWCSTTYNFEKDGKYGFCPHEALFTMGGNAEGQPCKFPFRFQGTSYDSCTTEGRTDGYRWCGTTEDYDRDKKYGFCPETAMSTVGGNSEGAPCVFPFTFLGNKYESCTSAGRSDGKMACATTANYDDDRKWGFCPDQGYSLFLVAAHEFGHAMGLEHSQDPGALMAPIYTYTKNFRLSQDDIKGIQELYGASPDIDLGTGPTPTLGPVTPEICKQDIVFDGIAQIRGEIFFFKDRFIWRTVTPRDKPMGPLLVATFWPELPEKIDAVYEAPQEEKAVFFAGNEYWIYSASTLERGYPKPLTSLGLPPDVQRVDAAFNWSKNKKTYIFAGDKFWRYNEVKKKMDPGFPKLIADAWNAIPDNLDAVVDLQGGGHSYFFKGAYYLKLENQSLKSVKFGSIKSDWLGC
modifications: biotinylated for the microwell assay; left off: His tag, end not stated, state not stated
[2]
  binding to gelatin / denatured type I collagen (SPR, RU): strong reduction in binding
Native type I collagen
  binding to native type I collagen (SPR, RU): strong reduction in binding

B4: Y^381A: rCBD variant, single-point alanine substitution at Y^381, module 3 (protein)
chain: APSPIIKFPGDVAPKTDKELAVQYLNTFYGCPKESCNLFVLKDTLKKMQKFFGLPQTGDLDQNTIETMRKPRCGNPDVANYNFFPRKPKWDKNQITYRIIGYTPDLDPETVDDAFARAFQVWSDVTPLRFSRIHDGEADIMINFGRWEHGDGYPFDGKDGLLAHAFAPGTGVGGDSHFDDDELWTLGEGQVVRVKYGNADGEYCKFPFLFNGKEYNSCTDTGRSDGFLWCSTTYNFEKDGKYGFCPHEALFTMGGNAEGQPCKFPFRFQGTSYDSCTTEGRTDGYRWCGTTEDYDRDKKYGFCPETAMSTVGGNSEGAPCVFPFTFLGNKYESCTSAGRSDGKMWCATTANADDDRKWGFCPDQGYSLFLVAAHEFGHAMGLEHSQDPGALMAPIYTYTKNFRLSQDDIKGIQELYGASPDIDLGTGPTPTLGPVTPEICKQDIVFDGIAQIRGEIFFFKDRFIWRTVTPRDKPMGPLLVATFWPELPEKIDAVYEAPQEEKAVFFAGNEYWIYSASTLERGYPKPLTSLGLPPDVQRVDAAFNWSKNKKTYIFAGDKFWRYNEVKKKMDPGFPKLIADAWNAIPDNLDAVVDLQGGGHSYFFKGAYYLKLENQSLKSVKFGSIKSDWLGC
modifications: biotinylated for the microwell assay; left off: His tag, end not stated, state not stated
[2]
  binding to gelatin / denatured type I collagen (SPR, RU): strong reduction in binding
Native type I collagen
  binding to native type I collagen (SPR, RU): strong reduction in binding

B5: R^368A: rCBD variant, single-point alanine substitution at R^368, module 3 (protein)
chain: APSPIIKFPGDVAPKTDKELAVQYLNTFYGCPKESCNLFVLKDTLKKMQKFFGLPQTGDLDQNTIETMRKPRCGNPDVANYNFFPRKPKWDKNQITYRIIGYTPDLDPETVDDAFARAFQVWSDVTPLRFSRIHDGEADIMINFGRWEHGDGYPFDGKDGLLAHAFAPGTGVGGDSHFDDDELWTLGEGQVVRVKYGNADGEYCKFPFLFNGKEYNSCTDTGRSDGFLWCSTTYNFEKDGKYGFCPHEALFTMGGNAEGQPCKFPFRFQGTSYDSCTTEGRTDGYRWCGTTEDYDRDKKYGFCPETAMSTVGGNSEGAPCVFPFTFLGNKYESCTSAGASDGKMWCATTANYDDDRKWGFCPDQGYSLFLVAAHEFGHAMGLEHSQDPGALMAPIYTYTKNFRLSQDDIKGIQELYGASPDIDLGTGPTPTLGPVTPEICKQDIVFDGIAQIRGEIFFFKDRFIWRTVTPRDKPMGPLLVATFWPELPEKIDAVYEAPQEEKAVFFAGNEYWIYSASTLERGYPKPLTSLGLPPDVQRVDAAFNWSKNKKTYIFAGDKFWRYNEVKKKMDPGFPKLIADAWNAIPDNLDAVVDLQGGGHSYFFKGAYYLKLENQSLKSVKFGSIKSDWLGC
modifications: biotinylated for the microwell assay; left off: His tag, end not stated, state not stated
[2]
  binding to gelatin / denatured type I collagen (SPR, RU): strong reduction in binding
Native type I collagen
  binding to native type I collagen (SPR, RU): strong reduction in binding
